Assay results as given in ChEMBL document CHEMBL3271940, “Monoquaternary neuromuscular blocking agents based on 1-tetralone and 1-indanone” (J Med Chem, 1976).

Legend:
[1] = species: Felis catus; assay: Neuromuscular blocking activity in cat assessed as blockade of tibialis muscle twitches; assay type: functional
Outline: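 The reported value is the dose that produced 50% blockade of muscle twitches, given ± standard error together with the number of determinations.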

[2] = Dissociation constant, pKa of the compound in water; assay type: physicochemical
[3] = species: Felis catus; assay: Neuromuscular blocking activity in cat assessed as time duration of action of blockade of tibialis muscle twitches at ED50; assay type: functional

For C[N+](C)(C)c1ccc2c(c1)CCC/C2=N\N.[I-], the ED50 [1] was 0.16 µmol/kg, the pKa [2] was 2.5 and the Time [3] was 5.2 min.

In the case of C[N+](C)(C)c1cccc2c1CCC/C2=N\N.Cc1ccc(S(=O)(=O)[O-])cc1, the ED50 [1] is reported as > 10 µmol/kg.

In the case of C[N+](C)(C)c1ccc2c(c1)/C(=N/N)CCC2.[I-], the ED50 [1] is reported as > 10 µmol/kg.

In the case of C[N+](C)(C)c1cccc2c1CC/C2=N\N.[I-], the ED50 [1] is reported as > 10 µmol/kg.

For CN(C)/N=C1\CCCc2cc([N+](C)(C)C)ccc21.[I-], the ED50 [1] was > 10 µmol/kg.

With C[N+](C)(C)CCOC(=O)CCC(=O)OCC[N+](C)(C)C.[Cl-].[Cl-] [SUCCINYLCHOLINE CHLORIDE] the ED50 [1] was 0.1 µmol/kg and the Time [3] was 4.4 min.

In the case of C[N+](C)(C)c1ccc2c(c1)CC/C2=N\N.[I-], the ED50 [1] is reported as 0.44 µmol/kg and the Time [3] is reported as 10 min.

For C[N+](C)(C)c1ccc2c(c1)/C(=N/N)CC2.[I-], the ED50 [1] was 3.98 µmol/kg and the Time [3] was 17.1 min.
